Laboratory results as given in ChEMBL document CHEMBL1143879, “Identification of novel series of human CCR1 antagonists” (Bioorg Med Chem Lett, 2008).

How the values were obtained:
[1] = target: T1, C-C chemokine receptor type 1 (Homo sapiens, UniProt P32246); assay: Antagonist activity at human CCR1 receptor expressed in THP1 cells assessed as human MIP-1-alpha-stimulated intracellular calcium level by FLIPR assay; format: functional, cell-based, THP-1
T1 sequence (P32246 whole entry): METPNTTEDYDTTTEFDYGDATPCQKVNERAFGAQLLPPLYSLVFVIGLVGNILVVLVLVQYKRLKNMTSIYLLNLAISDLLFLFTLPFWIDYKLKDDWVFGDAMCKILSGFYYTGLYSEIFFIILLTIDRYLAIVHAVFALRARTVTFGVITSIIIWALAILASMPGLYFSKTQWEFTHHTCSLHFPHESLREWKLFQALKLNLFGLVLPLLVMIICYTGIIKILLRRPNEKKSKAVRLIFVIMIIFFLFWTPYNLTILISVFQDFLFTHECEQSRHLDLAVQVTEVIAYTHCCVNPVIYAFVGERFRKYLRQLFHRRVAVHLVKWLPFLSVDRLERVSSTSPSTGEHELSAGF
Outline: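 THP-1 cells in RPMI-1640 at 2 × 10⁶/ml, mixed 1:1 with calcium dye buffer, loaded 30 min at 37 °C with 2.5 mM probenecid. Cells spun down, resuspended in RPMI-1640 with 0.1% BSA and plated at 1.5 × 10⁵/well with or without compound. Stimulated with 5 nM human MIP-1α; intracellular Ca²⁺ change read by FLIPR. IC50, mean of at least two independent experiments.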

[2] = target: T1, C-C chemokine receptor type 1; assay: Displacement of [125I]MIP1-alpha from human CCR1 receptor expressed in THP1 cells; format: cell-based, THP-1
Outline: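 THP-1 cells expressing CCR1, washed in PBS, at 5 × 10⁶/ml with compound or vehicle and 50 pM human [¹²⁵I]MIP-1α. Binding buffer: 50 mM Hepes pH 7.4, 5 mM MgCl₂, 1 mM CaCl₂, 0.5% BSA. Incubated 90 min at room temperature, then filtered on PEI-coated glass fibre and washed with buffer plus 0.5 M NaCl. Bound counts by scintillation. IC50, mean of triplicates in one experiment.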

[3] = Selectivity for human CCR1 receptor over CCR4 receptor
THP-1 = assay: Inhibition of CCL3-induced chemotaxis in human THP1 cells after 2 hrs; format: functional, cell-based; details: THP-1, 2 h
Outline: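 Calcein-labelled THP-1 cells washed in RPMI-1640 and resuspended at 5 × 10⁶/ml. Preincubated 30 min at 37 °C with compound or DMSO, then placed above a 5 µm polycarbonate filter in a Boyden chamber. The lower wells held 0.5 nM human MIP-1α with or without compound. Chamber incubated 2 h at 37 °C.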

SMILES	IC50 [1] [nM]	IC50 [2] [nM]	Selectivity ratio [3]	IC50 (THP-1) [nM]
O=S(=O)(c1ccccc1)N1CCC(N2CCC(O)(c3ccc(Cl)cc3)CC2)CC1	1240	1270	> 100	
O=S(=O)(c1ccccc1Br)N1CCC(N2CCC(O)(c3ccc(Cl)cc3)CC2)CC1	90	90	> 100	42
O=S(=O)(NCCCN1CCC(O)(c2ccc(Cl)cc2)CC1)c1ccccc1-c1cccs1	230	240	> 100	296
